{"source": "paper PMC12015351", "about": "(Scientific Reports, 2025)", "key": {"[1]": {"system": "SARS-CoV-2 replicon in Caco-2 cells", "assay_type": "cell-based", "details": "for activity level in presence of Cnd: Caco-2, specific dose of Cnd (candesartan)"}, "[2]": {"system": "3CLpro", "details": "FRET-based enzymatic assay; cited from earlier work"}, "[3]": {"system": "SARS-CoV-2 replicon in Calu-3 cells", "assay": "microbe, parasite or virus in culture", "assay_type": "cell-based", "details": "for activity level in presence of Cnd: Calu-3, specific dose of Cnd (candesartan)"}, "[4]": {"target": "3CL Protease (SARS-CoV-2) (Severe acute respiratory syndrome coronavirus 2, UniProt P0DTD1)", "assay": "biochemical", "details": "read-out: inhibition of in vitro protease activity"}, "[5]": {"system": "3CLpro", "details": "read-out: IC50 on 3CLpro activity; cited from earlier work"}, "[6]": {"system": "SARS-CoV-2-induced cytopathic effects in Vero E6", "details": "live virus; cited from earlier work"}, "[7]": {"system": "SARS-CoV-2-induced cytopathic effects in human A549 cells (A549/ACE2)", "details": "live virus; cited from earlier work"}, "[8]": {"system": "Calu-3 cells", "assay": "Cell viability assay, xCelligence RTCA-DP, Calu-3", "assay_type": "cell-based, human"}, "[9]": {"system": "Caco-2 cells", "assay": "Cell viability assay, xCelligence RTCA-DP, Caco-2", "assay_type": "cell-based, human", "details": "50 µM", "outline": "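Impedance-based real-time cell index monitoring. Seeding in e-plates: 15 × 10³ cells/well for Calu-3, 10 × 10³ for Caco-2. Plates rested 20 min at room temperature, then held at 37 °C, 5% CO2. After 24 h, medium replaced with test compound at 50, 10, 2 or 0.4 µM; 2 replicates per line. Readings every 15 min for 72 h; ~100 h curves compared with control.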"}, "[10]": {"system": "SARS-CoV-2", "details": "mouse models; cited from earlier work"}, "[11]": {"system": "SARS-CoV-2 growth in lung cells", "details": "cited from earlier work"}, "[12]": {"details": "person with VITT after ChAdOx1-S vaccine; cited from earlier work"}}, "note": "pIC50: −log10 of the molar value.", "data": [{"smiles": "CCOc1nc2cccc(C(=O)O)c2n1Cc1ccc(-c2ccccc2-c2nnn[nH]2)cc1", "note": "[Cnd, Candesartan]", "values": [{"measurement": "IC50 range in words, Caco-2", "setting": "[1]", "result": "sub-micromolar range"}, {"measurement": "inhibitory activity on 3CLpro", "setting": "[2]", "result": "did not confirm"}, {"measurement": "IC50 range in words, Calu-3", "setting": "[3]", "result": "sub-micromolar range"}, {"measurement": "inhibition at 50 µM", "setting": "[4]", "result": "≥ 50", "unit": "%"}]}, {"smiles": "CC1(C)O[C@@H]2C[C@H]3[C@@H]4C[C@H](F)C5=CC(=O)C=C[C@]5(C)[C@@]4(F)[C@@H](O)C[C@]3(C)[C@]2(C(=O)CO)O1", "note": "[Drug B2, Fluocinolone]", "values": [{"measurement": "inhibition at 50 µM", "setting": "[4]", "result": "≥ 50", "unit": "%"}]}, {"smiles": "CC(=O)OCC(=O)[C@@]12OC3(CCCC3)O[C@@H]1C[C@H]1[C@@H]3CCC4=CC(=O)C=C[C@]4(C)[C@@]3(F)[C@@H](O)C[C@@]12C", "note": "[Drug B5, Amcinonide]", "values": [{"measurement": "activity level in presence of Cnd", "setting": "[1]", "result": "activity at the nanomolar (nM) level"}, {"measurement": "IC50", "setting": "[3]; Severe acute respiratory syndrome coronavirus 2, Calu-3, read-out: IC50 (µM) in Calu-3 cells", "result": "2 to 5", "unit": "µM"}, {"measurement": "inhibition at 50 µM", "setting": "[4]", "result": "≥ 50", "unit": "%"}]}, {"smiles": "CC1(C)O[C@@H]2C[C@H]3[C@@H]4CCC5=CC(=O)C=C[C@]5(C)[C@H]4[C@@H](O)C[C@]3(C)[C@]2(C(=O)CO)O1", "note": "[Drug B7, Desonide]", "values": [{"measurement": "inhibition at 50 µM", "setting": "[4]", "result": "≥ 50", "unit": "%"}]}, {"smiles": "CC(=O)[C@@]1(O)CC[C@H]2[C@@H]3C[C@H](C)C4=CC(=O)C=C[C@]4(C)[C@@]3(F)[C@@H](O)C[C@@]21C", "note": "[Drug B9, Fluorometholone]", "values": [{"measurement": "inhibition at 50 µM", "setting": "[4]", "result": "≥ 50", "unit": "%"}]}, {"smiles": "O=c1[nH]c2ccccc2n1C1CCN(CCCC(c2ccc(F)cc2)c2ccc(F)cc2)CC1", "note": "[Drug B11, Pimozide]", "values": [{"measurement": "pIC50", "setting": "[5]", "result": 4.37}, {"measurement": "inhibition of SARS-CoV-2-induced cytopathic effects", "setting": "[6]", "result": "significant inhibition"}, {"measurement": "activity level in presence of Cnd", "setting": "[1]", "result": "activity at the nanomolar (nM) level"}, {"measurement": "inhibition of SARS-CoV-2-induced cytopathic effects", "setting": "[7]", "result": "significant inhibition"}, {"measurement": "activity level in presence of Cnd", "setting": "[3]", "result": "activity at the nanomolar (nM) level"}, {"measurement": "inhibition at 50 µM", "setting": "[4]", "result": "≥ 50", "unit": "%"}, {"measurement": "effect on cell proliferation (cell index)", "setting": "[8]; 50 µM", "result": "reduced cell proliferation"}]}, {"smiles": "CC(C)C(=O)OCC(=O)[C@@]12O[C@H](C3CCCCC3)O[C@@H]1C[C@H]1[C@@H]3CCC4=CC(=O)C=C[C@]4(C)[C@H]3[C@@H](O)C[C@@]12C", "note": "[Drug B12, Ciclesonide]", "values": [{"measurement": "effect on cell proliferation (cell index)", "setting": "[8]; 50 µM", "result": "reduced cell proliferation"}, {"measurement": "effect on cell proliferation (cell index)", "setting": "[9]", "result": "toxic effects"}]}, {"smiles": "COc1ccc2c(O[C@@H]3C[C@H]4C(=O)N[C@]5(C(=O)NS(=O)(=O)C6CC6)C[C@H]5/C=C\\CCCCN(C)C(=O)[C@@H]4C3)cc(-c3nc(C(C)C)cs3)nc2c1C", "note": "[Drug B18, Simeprevir]", "values": [{"measurement": "effect on cell proliferation (cell index)", "setting": "[9]", "result": "toxic effects"}]}, {"smiles": "Cc1c(O)cccc1C(=O)N[C@@H](CSc1ccccc1)[C@H](O)CN1C[C@H]2CCCC[C@H]2C[C@H]1C(=O)NC(C)(C)C", "note": "[Drug B21, Nelfinavir]", "values": [{"measurement": "inhibition at 50 µM", "setting": "[4]", "result": "≥ 50", "unit": "%"}]}, {"smiles": "Cc1ccc(NC(=O)C2(c3ccc4c(c3)OC(F)(F)O4)CC2)nc1-c1cccc(C(=O)O)c1", "note": "[Drug B22, Lumacaftor]", "values": [{"measurement": "IC50 range in words, Caco-2", "setting": "[1]", "result": "sub-micromolar range"}, {"measurement": "activity level in presence of Cnd", "setting": "[1]", "result": "activity at the nanomolar (nM) level"}, {"measurement": "SARS-CoV-2 growth", "setting": "[10]", "result": "inhibit SARS-CoV-2 growth"}, {"measurement": "IC50 range in words, Calu-3", "setting": "[3]", "result": "sub-micromolar range"}, {"measurement": "inhibition at 50 µM", "setting": "[4]", "result": "≥ 50", "unit": "%"}, {"measurement": "SARS-CoV-2 growth", "setting": "[11]", "result": "inhibit SARS-CoV-2 growth"}]}, {"smiles": "C[C@@H]1CCO[C@H]2Cn3cc(C(=O)NCc4ccc(F)cc4F)c(=O)c(O)c3C(=O)N12", "note": "[Drug B23, Dolutegravir]", "values": [{"measurement": "inhibition at 50 µM", "setting": "[4]", "result": "≥ 50", "unit": "%"}]}, {"smiles": "NC(=O)C(c1ccccc1)(c1ccccc1)[C@@H]1CCN(CCc2ccc3c(c2)CCO3)C1", "note": "[Drug B25, Darifenacin]", "values": [{"measurement": "effect on cell proliferation (cell index)", "setting": "[8]; 25 µM, after a certain period", "result": "reduced cell proliferation"}, {"measurement": "effect on cell proliferation (cell index)", "setting": "[8]; 50 µM", "result": "reduced cell proliferation"}]}, {"smiles": "CC1=NN(c2ccc(C)c(C)c2)C(=O)/C1=N\\Nc1cccc(-c2cccc(C(=O)O)c2)c1O", "note": "[Elt, Eltrombopag]", "values": [{"measurement": "activity level in presence of Cnd", "setting": "[1]", "result": "activity at the nanomolar (nM) level"}, {"measurement": "activity level in presence of Cnd", "setting": "[3]", "result": "activity at the nanomolar (nM) level"}, {"measurement": "inhibition at 50 µM", "setting": "[4]", "result": "≥ 50", "unit": "%"}, {"measurement": "effect on cell proliferation (cell index)", "setting": "[8]; 50 µM", "result": "reduced cell proliferation"}, {"measurement": "platelet levels", "setting": "[12]", "result": "normalized"}, {"measurement": "effect on cell proliferation (cell index)", "setting": "[9]", "result": "toxic effects"}]}, {"smiles": "CC(C)COCC(CN(Cc1ccccc1)c1ccccc1)N1CCCC1", "note": "(stereo not shown) [bepridil]", "values": [{"measurement": "inhibition of SARS-CoV-2-induced cytopathic effects", "setting": "[6]", "result": "significant inhibition"}, {"measurement": "inhibition of SARS-CoV-2-induced cytopathic effects", "setting": "[7]", "result": "significant inhibition"}]}, {"smiles": "CC(C)(C)c1cc(C(C)(C)C)c(NC(=O)c2c[nH]c3ccccc3c2=O)cc1O", "note": "[ivacaftor]", "values": [{"measurement": "SARS-CoV-2 growth", "setting": "[10]", "result": "inhibit SARS-CoV-2 growth"}, {"measurement": "SARS-CoV-2 growth", "setting": "[11]", "result": "inhibit SARS-CoV-2 growth"}]}]}
